Data reported in ChEMBL document CHEMBL3596093, “Synthesis and antimicrobial evaluation of 5-aryl-1,2,4-triazole-3-thione derivatives containing a rhodanine moiety” (2015).
≈ marks a conversion by molar mass, not a printed value.

What was measured:
[1] = system: Staphylococcus aureus; assay: Antibacterial activity against Staphylococcus aureus RN4220 after 24 hrs by two-fold serial dilution method; type: functional; details: RN4220, 24 h
Summary of the method: (§1)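 Broth microdilution MIC. Bacteria grown to mid-log phase in Mueller-Hinton broth, diluted 1000-fold, about 10^5 CFU/mL. Compounds from DMSO stocks, two-fold serial dilution from a final 64 µg/mL. Incubation at 37 °C for 24 h. Growth read as absorbance at 630 nm on a microplate reader. Run in triplicate.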

[2] = system: Staphylococcus aureus; assay: Antibacterial activity against Staphylococcus aureus KCTC 209 after 24 hrs by two-fold serial dilution method; type: functional; details: KCTC 209, 24 h
Summary of the method: (§2)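 Strains grown to mid-log phase in Mueller-Hinton broth, then diluted 1000-fold in the same broth to about 10^5 CFU/mL. Compounds were made up as DMSO stocks and two-fold serially diluted from a final top concentration of 64 µg/mL. Incubation was 37 °C for 24 h. Growth was read as absorbance at 630 nm on a microplate reader. MIC assays were run in triplicate.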

[3] = system: Staphylococcus aureus; assay: Antibacterial activity against Staphylococcus aureus KCTC 503 after 24 hrs by two-fold serial dilution method; type: functional; details: KCTC 503, 24 h; summary of the method: as §2
[4] = system: Streptococcus mutans; assay: Antibacterial activity against Streptococcus mutans 3065 after 24 hrs by two-fold serial dilution method; type: functional; details: Streptococcus mutans, 3065, 24 h; summary of the method: as §2
[5] = system: Escherichia coli; assay: Antibacterial activity against Escherichia coli KCTC 1924 after 24 hrs by two-fold serial dilution method; type: functional; details: KCTC 1924, 24 h; summary of the method: as §2
[6] = system: Escherichia coli; assay: Antibacterial activity against Escherichia coli CCARM 1356 after 24 hrs by two-fold serial dilution method; type: functional; details: CCARM 1356, 24 h; summary of the method: as §2
[7] = system: Pseudomonas aeruginosa; assay: Antibacterial activity against Pseudomonas aeruginosa 2742 after 24 hrs by two-fold serial dilution method; type: functional; details: Pseudomonas aeruginosa, 2742, 24 h; summary of the method: as §2
[8] = system: Pseudomonas aeruginosa; assay: Antibacterial activity against Pseudomonas aeruginosa 2004 after 24 hrs by two-fold serial dilution method; type: functional; details: Pseudomonas aeruginosa, 2004, 24 h; summary of the method: as §2
[9] = system: Salmonella typhimurium; assay: Antibacterial activity against Salmonella typhimurium 2421 after 24 hrs by two-fold serial dilution method; type: functional, Salmonella enterica subsp. enterica serovar Typhimurium; details: Salmonella enterica, 2421, 24 h; summary of the method: as §2
[10] = system: Candida albicans; assay: Antifungal activity against Candida albicans 7535 after 24 hrs by two-fold serial dilution method; type: functional; details: Candida albicans, 7535, 24 h
[11] = system: Staphylococcus aureus; assay: Antibacterial activity against methicillin-resistant Staphylococcus aureus CCARM 3167 after 24 hrs by two-fold serial dilution method; type: functional; details: CCARM 3167, 24 h; summary of the method: as §1
[12] = system: Staphylococcus aureus; assay: Antibacterial activity against methicillin-resistant Staphylococcus aureus CCARM 3506 after 24 hrs by two-fold serial dilution method; type: functional; details: CCARM 3506, 24 h; summary of the method: as §1
[13] = system: Staphylococcus aureus; assay: Antibacterial activity against quinolone-resistant Staphylococcus aureus CCARM 3505 after 24 hrs by two-fold serial dilution method; type: functional; details: CCARM 3505, 24 h; summary of the method: as §1
[14] = system: Staphylococcus aureus; assay: Antibacterial activity against quinolone-resistant Staphylococcus aureus CCARM 3519 after 24 hrs by two-fold serial dilution method; type: functional; details: CCARM 3519, 24 h; summary of the method: as §1
[15] = system: Staphylococcus aureus; assay: Bactericidal activity against Staphylococcus aureus RN4220 after 24 hrs by agar plate method; type: functional; details: RN4220, 24 h
Summary of the method: (§3)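 Samples of 5 µL from MIC wells with no visible growth were plated onto fresh Mueller-Hinton agar and incubated a further 24 h at 37 °C. MBC is the lowest concentration giving no visible colony growth on the agar. Assays were run in triplicate.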

[16] = system: Staphylococcus aureus; assay: Bactericidal activity against Staphylococcus aureus KCTC 503 after 24 hrs by agar plate method; type: functional; details: KCTC 503, 24 h
Summary of the method: (§4)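 5 µL from each well without visible growth plated on fresh Mueller-Hinton agar, then 37 °C for a further 24 h. MBC is the lowest concentration giving no visible colonies. Run in triplicate.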

[17] = system: Escherichia coli; assay: Bactericidal activity against Escherichia coli KCTC 1924 after 24 hrs by agar plate method; type: functional; details: KCTC 1924, 24 h; summary of the method: as §3
[18] = system: Staphylococcus aureus; assay: Bactericidal activity against methicillin-resistant Staphylococcus aureus CCARM 3167 after 24 hrs by agar plate method; type: functional; details: CCARM 3167, 24 h; summary of the method: as §4
[19] = system: Staphylococcus aureus; assay: Bactericidal activity against methicillin-resistant Staphylococcus aureus CCARM 3506 after 24 hrs by agar plate method; type: functional; details: CCARM 3506, 24 h; summary of the method: as §4
[20] = system: Staphylococcus aureus; assay: Bactericidal activity against quinolone-resistant Staphylococcus aureus CCARM 3505 after 24 hrs by agar plate method; type: functional; details: CCARM 3505, 24 h; summary of the method: as §4
[21] = system: Staphylococcus aureus; assay: Bactericidal activity against quinolone-resistant Staphylococcus aureus CCARM 3519 after 24 hrs by agar plate method; type: functional; details: CCARM 3519, 24 h; summary of the method: as §4

SMILES	MIC [1]	MIC [2]	MIC [3]	MIC [4]	MIC [5]	MIC [6]	MIC [7]	MIC [8]	MIC [9]	MIC [10]	MIC [11]	MIC [12]	MIC [13]	MIC [14]	also measured
O=C(O)CN1C(=O)/C(=C/c2ccc(/C=N/n3c(-c4ccc(Br)cc4)n[nH]c3=S)cc2)SC1=S	> 64 µg/mL	> 64 µg/mL	> 64 µg/mL	> 64 µg/mL	> 128 µg/mL	> 128 µg/mL	> 128 µg/mL	> 128 µg/mL	> 128 µg/mL	> 64 µg/mL	> 64 µg/mL	> 64 µg/mL	> 64 µg/mL	> 64 µg/mL	–
Cc1cccc(-c2n[nH]c(=S)n2/N=C/c2ccc(/C=C3\SC(=S)NC3=O)cc2)c1	32 µg/mL (≈ 73.1 µM)	> 64 µg/mL	32 µg/mL (≈ 73.1 µM)	> 64 µg/mL	32 µg/mL (≈ 73.1 µM)	> 128 µg/mL	> 128 µg/mL	> 128 µg/mL	> 128 µg/mL	> 64 µg/mL	64 µg/mL (≈ 146 µM)	32 µg/mL (≈ 73.1 µM)	32 µg/mL (≈ 73.1 µM)	32 µg/mL (≈ 73.1 µM)	MBC [15]: > 256 µg/mL; MBC [16]: > 256 µg/mL; MBC [17]: 256 µg/mL (≈ 585 µM); MBC [18]: > 256 µg/mL; MBC [19]: > 256 µg/mL; MBC [20]: > 256 µg/mL; MBC [21]: > 256 µg/mL
Cc1ccc(-c2n[nH]c(=S)n2/N=C/c2ccc(/C=C3\SC(=S)NC3=O)cc2)cc1	> 64 µg/mL	> 64 µg/mL	> 64 µg/mL	> 64 µg/mL	> 128 µg/mL	> 128 µg/mL	> 128 µg/mL	> 128 µg/mL	> 128 µg/mL	> 64 µg/mL	> 64 µg/mL	> 64 µg/mL	> 64 µg/mL	> 64 µg/mL	–
O=C1NC(=S)S/C1=C\c1ccc(/C=N/n2c(-c3cccc(Cl)c3)n[nH]c2=S)cc1	> 64 µg/mL	> 64 µg/mL	> 64 µg/mL	> 64 µg/mL	> 128 µg/mL	> 128 µg/mL	> 128 µg/mL	> 128 µg/mL	> 128 µg/mL	> 64 µg/mL	> 64 µg/mL	> 64 µg/mL	> 64 µg/mL	> 64 µg/mL	–
O=C1NC(=S)S/C1=C\c1ccc(/C=N/n2c(-c3ccc(Cl)cc3)n[nH]c2=S)cc1	> 64 µg/mL	> 64 µg/mL	> 64 µg/mL	> 64 µg/mL	> 128 µg/mL	> 128 µg/mL	> 128 µg/mL	> 128 µg/mL	> 128 µg/mL	> 64 µg/mL	> 64 µg/mL	> 64 µg/mL	> 64 µg/mL	> 64 µg/mL	–
O=C1NC(=S)S/C1=C\c1ccc(/C=N/n2c(-c3ccc(Br)cc3)n[nH]c2=S)cc1	> 64 µg/mL	> 64 µg/mL	> 64 µg/mL	> 64 µg/mL	64 µg/mL (≈ 127 µM)	> 128 µg/mL	> 128 µg/mL	> 128 µg/mL	> 128 µg/mL	> 64 µg/mL	> 64 µg/mL	> 64 µg/mL	> 64 µg/mL	> 64 µg/mL	MBC [17]: > 256 µg/mL
O=C1NC(=S)S/C1=C\c1ccc(/C=N/n2c(-c3ccc(F)cc3)n[nH]c2=S)cc1	> 64 µg/mL	> 64 µg/mL	> 64 µg/mL	> 64 µg/mL	> 128 µg/mL	> 128 µg/mL	> 128 µg/mL	> 128 µg/mL	> 128 µg/mL	> 64 µg/mL	> 64 µg/mL	> 64 µg/mL	> 64 µg/mL	> 64 µg/mL	–
